Series [1] concerns the target Triosephosphate isomerase, glycosomal (Trypanosoma cruzi) (UniProt P52270). As to the kind of experiment: Inhibition of recombinant Trypanosoma cruzi triosephosphate isomerase assessed as reduction of DHAP at 200 uM after 2 hrs by measuring NADH consumption by alpha-glycerolphosphate dehydrogenase coupled assay. Summed up: (§1)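 Recombinant TIM (T. cruzi or human) at 5 µg/mL was preincubated with compound at 36 °C in 100 mM triethanolamine, 10 mM EDTA, pH 7.4, with compound dissolved in 10% DMSO. After 2 h, 1 µL was transferred into 1 mL of activity mix. Activity was measured as NADH consumed by α-glycerolphosphate dehydrogenase reducing DHAP. Controls were enzyme alone, substrate alone, and enzyme plus DMSO.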

Series [2] has the same target. As to the kind of experiment: Inhibition of recombinant Trypanosoma cruzi triosephosphate isomerase assessed as reduction of DHAP at 100 uM after 2 hrs by measuring NADH consumption by alpha-glycerolphosphate dehydrogenase coupled assay. Put shortly: as §1
In series [3] the test system is Trypanosoma cruzi. As to the kind of experiment: Antitrypanosomal activity against epimastigote forms of Trypanosoma cruzi INC-5 isolated from chagas disease patient after 24 hrs by resazurin dye based spectrophotometric analysis. Type of series: functional, organism-based. As to conditions: INC-5, 24 h. Summed up:
(§2)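 Epimastigotes at 1 × 10⁵/ml were exposed to compound for 24 h at 28 °C. Compounds were taken from 10 mg/mL DMSO stocks and diluted in sterile water, with final DMSO at most 1%. Concentrations were […], with DMSO-treated parasite controls. Viability was read by resazurin fluorescence (535/590 nm). Runs were in duplicate and IC50 was derived.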

Series [4] in a line: Solubility of the compound in DMSO at 200 uM. In kind it is physicochemical.
Series [5] relates to Trypanosoma cruzi. Description: Antitrypanosomal activity against epimastigote forms of Trypanosoma cruzi NINOA isolated from chagas disease patient after 24 hrs by resazurin dye based spectrophotometric analysis. Type of series: functional, organism-based. Summed up:
as §2

The target in series [6] is Triosephosphate isomerase (Homo sapiens) (UniProt P60174). Description: Inhibition of recombinant human triosephosphate isomerase assessed as reduction of DHAP at 100 uM after 2 hrs by measuring NADH consumption by alpha-glycerolphosphate dehydrogenase coupled assay. Summed up: as §1
Triosephosphate isomerase (Homo sapiens), sequence (P60174 whole entry): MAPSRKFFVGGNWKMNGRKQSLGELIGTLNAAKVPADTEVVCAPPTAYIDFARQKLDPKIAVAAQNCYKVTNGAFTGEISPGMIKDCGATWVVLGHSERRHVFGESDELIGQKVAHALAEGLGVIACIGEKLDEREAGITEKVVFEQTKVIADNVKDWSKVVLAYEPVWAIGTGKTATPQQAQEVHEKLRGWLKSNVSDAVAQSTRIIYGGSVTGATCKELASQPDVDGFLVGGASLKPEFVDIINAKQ
A short description of series [7]: Cytotoxicity against mouse J774 cells assessed as decrease in cell viability after 24 hrs by resazurin assay. In kind it is cell-based. Summed up:
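Mouse J774 macrophages were grown in DMEM with 10% FBS and treated with a range of compound concentrations for 24 h at 37 °C, 5% CO₂, with final DMSO below 1%. Untreated cells served as controls. Resazurin was added for 3 h and fluorescence was read (535/590 nm). Cytotoxicity was scored as % metabolic reduction versus untreated cells, and CC50 was derived.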

Series [8] has as its target Triosephosphate isomerase, glycosomal (Trypanosoma cruzi, UniProt P52270). Description: Inhibition of recombinant Trypanosoma cruzi triosephosphate isomerase assessed as reduction of DHAP after 2 hrs by measuring NADH consumption by alpha-glycerolphosphate dehydrogenase coupled assay. Put shortly: as §1
For series [9], the target named is Triosephosphate isomerase (Homo sapiens) (UniProt P60174). As to the kind of experiment: Inhibition of recombinant human triosephosphate isomerase assessed as reduction of DHAP at 200 uM after 2 hrs by measuring NADH consumption by alpha-glycerolphosphate dehydrogenase coupled assay. Put shortly: as §1

Triosephosphate isomerase, glycosomal (Trypanosoma cruzi), sequence (P52270 whole entry): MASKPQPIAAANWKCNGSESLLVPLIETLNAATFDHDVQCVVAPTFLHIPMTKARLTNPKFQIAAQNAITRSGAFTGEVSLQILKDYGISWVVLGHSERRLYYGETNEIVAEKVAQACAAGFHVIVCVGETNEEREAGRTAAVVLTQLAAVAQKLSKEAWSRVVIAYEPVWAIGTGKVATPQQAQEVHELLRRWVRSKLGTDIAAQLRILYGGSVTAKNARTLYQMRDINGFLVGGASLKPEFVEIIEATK
Triosephosphate isomerase, glycosomal, sequence (P52270 whole entry): as above

For `COC(=O)c1cc2nc(SCC(=O)Nc3ncccn3)[nH]c2cc1Cl`, the inhibition (usually the percentage by which the read-out fell short of the control) in [1] came to 0%.
For `COC(=O)c1cc2nc(SCC(=O)Nc3ccc(Cl)cc3)[nH]c2cc1Cl`, the figures for the inhibition in [2] and in series [6] were 65% and 0%, respectively. Besides, the IC50 (usually the concentration at which inhibition is half-maximal) in the series on Trypanosoma cruzi [3] was found to be 186 µM; with Trypanosoma cruzi [5], 57 µM. For the same compound, in series [4], the solubility entry is recorded as “Insoluble”. The CC50 (in general, the concentration that lowers cell viability or growth by half) at 24 h in [7] was found to be 90.4 µM.
Take `O=C(CSc1nc2cc(Oc3cccc4ccccc34)c(Cl)cc2[nH]1)Nc1ncc([N+](=O)[O-])s1`: in series [1], the inhibition is 48%.
For `COC(=O)c1cc2nc(SCC(=O)Nc3cccc(C(N)=O)n3)[nH]c2cc1Cl`, in [2], the inhibition is 0%. Besides, the solubility entry in [4] was “Insoluble”.
With `COC(=O)c1cc2nc(SCC(=O)Nc3ncc([N+](=O)[O-])s3)[nH]c2cc1Cl`, the IC50 in series [8] amounted to 77 µM; in the series on Trypanosoma cruzi [3], 42.5 µM; with Trypanosoma cruzi [5], 95.4 µM. For the same compound, the inhibition in [9] is 15%; in [1] it was 69%. Also, the CC50 at 24 h in [7] was found to be 84.9 µM.
For `COC(=O)c1cc2nc(SCC(=O)Nc3ccc(OC)cn3)[nH]c2cc1Cl`, the inhibition in [2] was determined as 4%. The solubility result in [4] is given as “Insoluble”.
The matching figures for `COC(=O)c1cc2nc(SCC(=O)Nc3cccc(Cl)n3)[nH]c2cc1Cl`: 21% and “Insoluble”.
Take `COC(=O)c1cc2nc(SCC(=O)Nc3cnccn3)[nH]c2cc1Cl`: the figures for the IC50 (in [8]; in the series on Trypanosoma cruzi [3]; in the series with Trypanosoma cruzi [5]) were 82 µM, 28.7 µM and 98.8 µM, respectively. The inhibition in series [9] is 6%; in series [1] it was 68%. The CC50 at 24 h in series [7] worked out at 135 µM.
Regarding `COC(=O)c1cc2nc(SCC(=O)Nc3ccncc3)[nH]c2cc1Cl`, the inhibition in series [1] turned out to be 33%.
Same read-out and setting: next, `COC(=O)c1ccc2nc(SCC(=O)Nc3ncc([N+](=O)[O-])s3)[nH]c2c1`: 52%.
With `COC(=O)c1cc2nc(SCC(=O)Nc3cccc(C)n3)[nH]c2cc1Cl`, the inhibition in [2] was found to be 0%. Further, the solubility entry in [4] is listed as “Insoluble”.
As to `COC(=O)c1cc2nc(SCC(=O)Nc3ccc(Cl)cn3)[nH]c2cc1Cl`, the inhibition in series [2] is 41%; in [6] it was 0%. Also, the IC50 in the series on Trypanosoma cruzi [3] came out at 95 µM; in the series on Trypanosoma cruzi [5], 124 µM. Also, the solubility result in series [4] was “Insoluble”. Also, the CC50 at 24 h in series [7] worked out at 82.7 µM.
As to `CC1CS(=O)(=O)CCN1/N=C/c1ccc([N+](=O)[O-])o1` (centres undefined) [NIFURTIMOX], the IC50 was determined as 50.8 µM in the series with Trypanosoma cruzi [3] and 89.8 µM in the series with Trypanosoma cruzi [5]. The CC50 at 24 h in [7] worked out at 132 µM.
For the compound `COC(=O)c1cc2nc(SCC(=O)Nc3ccccc3)[nH]c2cc1Cl`, in series [1], the inhibition stood at 33%.
On to `COC(=O)c1cc2nc(SCC(=O)Nc3nccs3)[nH]c2cc1Cl`, for which the half-maximal inhibitory concentration (IC50) in [8] was determined as 223 µM; with Trypanosoma cruzi [3] it was 48.9 µM; with Trypanosoma cruzi [5] it was 120 µM. For the same compound, the results for the inhibition in series [9] and in [1] were 0% and 59%, respectively. Besides, the CC50 at 24 h in series [7] was determined as 104 µM.
As for `COC(=O)c1cc2nc(SCC(=O)Nc3ccc([N+](=O)[O-])cn3)[nH]c2cc1Cl`, the inhibition in series [2] was determined as 0%. In addition, in series [4], the solubility entry is recorded as “Insoluble”.
Turning to `COC(=O)c1cc2nc(SCC(=O)Nc3ccccn3)[nH]c2cc1Cl`, the inhibition in [1] is 10%.
